The results in this text go back to PubChem BioAssay.

A word on the inhibition: it is the drop in the measured response relative to a control, in per cent.

Test [1] in a line: inhibitors of TNFa-induced NFkB p65 translocation, primary screen, imaging, HUVEC, MLSMR starter and 10KST1 sets (AID 438;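 active means inhibition above 20% together with a positive visual image hit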;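 further: compound added about 3h40 before a 20 min TNFalpha stimulation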;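 on inhibition: signal is the nuclear over cytoplasmic p65 intensity ratio per well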). The note with it: HUVEC TNFa-induced p65 nuclear translocation; cell count: measured here: nuclei count (cytotoxicity indicator), at 2.08 µM; inhibition: at 2 µM, stronger effect = higher value, 0% TNFa-plus-vehicle, 100% no-TNFa wells.
A short description of test [2]: endothelial E-selectin expression blockers – imaging, HUVEC, immunofluorescence, MLSMR starter and 10KST1 sets, primary screen (AID 487;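 active means visually confirmed hit in the image check and inhibition above 20%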;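 on inhibition: signal is fraction of cell area covered by stained E-selectin grains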;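 on nuclei count: 100% = median nuclei count of all wells on the same plate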). The note with it: HUVEC TNFalpha-induced E-selectin immunofluorescence imaging, at 2 µM; inhibition: stronger effect = higher value; nuclei count: measured here: cell number, toxicity.
A short description of test [3]: Primary imaging screen for DUSP6 inhibitors that restore phospho-Erk in transfected HeLa cells, chemical complementation (AID 609;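 active means compounds giving at least 50% inhibition in the cell-based MKP-3 phosphatase rescue imaging test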;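 on inhibition: phospho-Erk level distribution per well compared with pooled transfected vehicle control wells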). Particulars: HeLa MKP-3 transfected, phospho-Erk imaging KS statistic, at 10 µM, cells stimulated with TPA for 15 min.
Test [4] concerns the target Dual specificity protein phosphatase 6 (Homo sapiens) (UniProt Q16828). The test is described as above. The note with it: HeLa MKP-3 transfected, phospho-Erk imaging KS statistic; at 10 µM; stronger effect = higher value; cells stimulated with TPA for 15 min.
For test [5], the target named is Voltage-gated potassium channel subunit beta-2 (Rattus norvegicus) (UniProt P62483). Briefly: inhibitors of rat Kvbeta2 reductase activity – biochemical, NADPH fluorescence, primary screen (AID 622;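 active means fluorescence slope higher than the sample average by over 3 SD, cut at about -0.22 in these data, passing the limit was not always enough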;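 further: slope of raw intensity against log time taken from 70 to 1610 s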). Particulars: recombinant KvBeta, 4-cyanobenzaldehyde reduction, at 10 µM, stronger effect = higher value.
For test [6] the target is unchanged. Briefly: enhancers of rat Kvbeta2 NADPH turnover – biochemical, NADPH fluorescence, primary screen (AID 623;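 active means NADPH fluorescence slope more negative than the mean of all samples by about 3 SD, 99.7% confidence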;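 further: fluorescence intensity change per second fitted from 20 to 320 s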). The note with it: Recombinant KvBeta, NADPH fluorescence decrease slope, 10 min; at 10 µM; stronger effect = lower value.
For test [7], the target named is Muscarinic acetylcholine receptor M4 (Homo sapiens) (UniProt P08173). Briefly: M4-linked GIRK flux change, two-sided – cell-based, HEK293 M4/GIRK, thallium flux, BTC-AM, M4 allosteric agonist project, primary screen (AID 625;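 active means fluorescence slope after compound addition differing from the mean of all tested samples at 99.7% confidence, mostly higher but some lower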;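 further: thallium influx through GIRK channels coupled to M4 in HEK293 cells with BTC-AM dye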). Particulars: at 10 µM, actives lie on both sides. Summed up: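 Material: M4/GIRK1/GIRK2 stable HEK293 cell line. Medium: pH 7.3 thallium assay buffer. Dosing: single compound concentration, 10 µM final. Schedule: 1 h dye loading, 2 min kinetic read. Measured by: kinetic fluorescence with BTC-AM dye. Read-out: post-addition slope, 15–24 s, of baseline-normalized fluorescence. Benchmarks: carbachol and DMSO controls.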

The nature of test [8]: inhibitors of larval lipid processing in zebrafish, primary screen, whole organism, PED6 fluorescence, gall bladder and intestine (AID 686).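 Further: larvae 5 to 7 days old with five fish per well; signal comes from phospholipase A2 cleavage of quenched PED6 carried via bile; overnight exposure to compound and PED6 before scoring.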 Particulars: Zebrafish larvae PED6 lipid processing, fluorescence scoring; screened at 20 µM (by protocol). The method in brief:
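System: live zebrafish larvae aged 5-7 days, whole organism; measure: graded gall bladder and intestinal fluorescence inhibition per well; incubation: overnight exposure; reagent: ingested quenched lipid PED6 at 100 nM; signal: By-eye fluorescence microscopy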

A short description of test [9]: loss of swimming-algae plug formation – whole organism, Chlamydomonas reinhardtii, WT vs cilia-less mutant, absorbance, 96-well, primary screen (AID 463189;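 active means inhibition at or above 50% relative to wild type and mutant plate controls; inactive means inhibition below 50%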;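 further: 0% = wild type cc124 cells in DMSO and 100% = ciliumless bld1 mutant cells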). The note with it: Chlamydomonas reinhardtii gravitaxis, OD600 absorbance, 2 days; at 10 µM; stronger effect = higher value.
The mark [10] stands for this setting: measured here: cell density z-score.
Where [11] appears, read: measured here: nuclear c-Myc green intensity z-score.
The mark [12] stands for this setting: measured here: nuclear pErk red intensity z-score, stronger effect = higher value.

Calls of active or inactive are those of the source.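 How the source made its calls, unless noted: active means a full or partial loss of lipid-probe fluorescence in the fish gall bladder, intestine or both, judged by eye; inactive means no fluorescence loss, or compound toxic to the fish.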

Sequence of Dual specificity protein phosphatase 6 (Homo sapiens) (Q16828 whole entry, looked up): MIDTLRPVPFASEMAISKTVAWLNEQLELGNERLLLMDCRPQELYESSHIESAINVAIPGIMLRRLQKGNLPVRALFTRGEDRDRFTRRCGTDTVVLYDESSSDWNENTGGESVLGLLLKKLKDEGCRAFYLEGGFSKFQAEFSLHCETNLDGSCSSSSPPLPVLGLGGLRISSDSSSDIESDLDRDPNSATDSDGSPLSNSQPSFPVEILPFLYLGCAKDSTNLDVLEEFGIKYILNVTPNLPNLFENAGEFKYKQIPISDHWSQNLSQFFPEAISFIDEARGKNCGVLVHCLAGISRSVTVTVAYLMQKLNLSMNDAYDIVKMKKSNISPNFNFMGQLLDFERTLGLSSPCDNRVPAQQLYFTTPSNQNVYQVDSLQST
Sequence of Muscarinic acetylcholine receptor M4 (Homo sapiens) (P08173 whole entry, looked up): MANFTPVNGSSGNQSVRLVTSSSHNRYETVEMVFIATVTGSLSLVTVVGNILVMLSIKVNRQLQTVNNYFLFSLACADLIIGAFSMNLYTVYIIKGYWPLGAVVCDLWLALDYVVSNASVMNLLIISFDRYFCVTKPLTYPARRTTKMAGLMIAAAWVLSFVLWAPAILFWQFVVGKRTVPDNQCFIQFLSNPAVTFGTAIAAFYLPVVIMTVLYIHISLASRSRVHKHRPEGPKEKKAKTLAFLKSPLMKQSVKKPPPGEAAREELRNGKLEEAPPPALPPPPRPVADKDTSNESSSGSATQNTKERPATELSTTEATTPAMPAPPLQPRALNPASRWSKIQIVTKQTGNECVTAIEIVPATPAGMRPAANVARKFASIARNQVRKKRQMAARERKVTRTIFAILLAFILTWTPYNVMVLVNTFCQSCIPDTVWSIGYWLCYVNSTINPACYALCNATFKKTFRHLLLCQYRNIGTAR
Sequence of Voltage-gated potassium channel subunit beta-2 (Rattus norvegicus) (P62483 whole entry, looked up): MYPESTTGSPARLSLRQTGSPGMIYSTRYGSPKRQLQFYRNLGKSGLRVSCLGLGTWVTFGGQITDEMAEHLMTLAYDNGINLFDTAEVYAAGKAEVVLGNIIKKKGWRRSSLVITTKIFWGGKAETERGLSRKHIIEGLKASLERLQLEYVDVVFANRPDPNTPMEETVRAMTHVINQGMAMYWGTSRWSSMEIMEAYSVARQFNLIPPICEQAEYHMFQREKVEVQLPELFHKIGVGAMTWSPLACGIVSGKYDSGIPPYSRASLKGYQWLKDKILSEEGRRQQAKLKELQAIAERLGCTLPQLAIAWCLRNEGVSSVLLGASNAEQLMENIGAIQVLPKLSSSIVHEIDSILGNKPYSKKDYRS

As for `Cc1ccccc1-n1c(=O)/c(=C\c2ccco2)s/c1=C(/C#N)C(=O)Nc1ccccc1`, the cell count in test [1] turned out to be 677. Also, the inhibition was -5.8% (inactive) in test [1], -17.2% (inactive) in test [2], 9.37% (inactive) in test [4] and -0.051% (inactive) in test [9]. This compound also gave a nuclei count in test [2] of 151%. The z-score in test [3] (setting [10]) is 0.299; in test [3] (setting [11]), -0.624; in test [3] (setting [12]), -0.976. For the same compound, the values for the fluorescence slope in test [5] and in [7] were -0.475 (inactive) and 0.00343 (inactive), respectively. Also, the NADPH fluorescence slope in test [6] is -4.4e-05 (inactive). Besides, the result in test [8] was inactive.
Regarding `COc1ccc(C(=O)CCN2CCCCCC2)cc1`, in test [1], the cell count was determined as 387. Moreover, the inhibition in test [1] was -7.4% (inactive); in test [2], -32.1% (inactive); in [4] it was 5.42% (inactive); in [9], -0.057% (inactive). The same compound had a nuclei count in test [2] of 148%. Also, the z-score in test [3] (setting [10]) is -0.26; in test [3] (setting [11]) it was -0.113; in [3] (setting [12]), -0.00775. Also, the figures for the fluorescence slope in test [5] and in test [7] were -0.438 (inactive) and 0.00485 (inactive), respectively. Besides, in [6], the NADPH fluorescence slope was -0.000102 (inactive). Besides, the outcome in test [8] is “inactive; toxic”.
Consider `Cc1nc(SCC(=O)Nc2ccc3c(c2)OCO3)c(C#N)c2c1CCCC2`, for which the cell count in [1] came to 490. Besides, the inhibition in test [1] is 1.3% (inactive); in test [2], -215% (inactive); in [4], 9.37% (inactive); in test [9], 19.8% (inactive). For the same compound, the nuclei count in test [2] worked out at 145%. The z-score in test [3] (setting [10]) was -0.268; in test [3] (setting [11]), -1.41; in [3] (setting [12]) it was 0.298. Moreover, the fluorescence slope in test [5] is -0.472 (inactive); in [7], 0.00555 (inactive). In addition, the NADPH fluorescence slope in test [6] is -4e-05 (inactive). Further, the outcome in [8] was inactive.
As for `C=C(C)CN(CC)CCC(=O)Nc1ccc(OC)cc1OC`, the cell count in [1] was found to be 486. The inhibition is -7.5% (inactive) in test [1], -273% (inactive) in test [2], -7.28% (inactive) in [4] and 11.3% (inactive) in test [9]. Moreover, in test [2], the nuclei count was 172%. The z-score is -0.562 in test [3] (setting [10]), 0.149 in test [3] (setting [11]) and 0.762 in test [3] (setting [12]). The fluorescence slope in [5] is -0.424 (inactive); in test [7], 0.0048 (inactive). Besides, in [6], the NADPH fluorescence slope was -3.9e-05 (inactive). In addition, the compound was classed as inactive in test [8].
Consider `Cc1cc(=O)[nH]c(COc2ccccc2)n1`, for which the cell count in test [1] stood at 687. Moreover, the inhibition in test [1] is -9.9% (inactive); in test [2] it was -104% (inactive); in test [4], 3.49% (inactive); in test [9] it was -9.35% (inactive). The same compound gave a nuclei count in [2] of 162%. The z-score was 0.188 in [3] (setting [10]), 0.603 in test [3] (setting [11]) and 0.438 in test [3] (setting [12]). The fluorescence slope is -0.432 (inactive) in [5] and 0.00544 (inactive) in test [7]. Moreover, in test [6], the NADPH fluorescence slope is -2e-05 (inactive). In addition, the compound was classed as inactive in [8].
`CN1CC2(C)CN(C(c3ccccc3)c3ccccc3)CC(C)(C1)C2O` (stereo unspecified): the cell count in test [1] worked out at 529. Moreover, the inhibition in test [1] was -8.9% (inactive); in [2], -136% (inactive); in test [4] it was 3.42% (inactive); in test [9] it was -0.999% (inactive). Moreover, the nuclei count in test [2] was 154%. The z-score in [3] (setting [10]) is 1.6; in [3] (setting [11]), -0.0767; in test [3] (setting [12]), -1.37. Further, the fluorescence slope was -0.479 (inactive) in test [5] and 0.00415 (inactive) in [7]. In addition, in test [6], the NADPH fluorescence slope is -8.8e-05 (inactive). In addition, the result in [8] was inactive.
As to `CCN(CC)CCN1C(=O)c2ccccc2NC1c1cc(OC)c(OC)c(OC)c1` (stereo unspecified), the cell count in test [1] was found to be 672. Further, the inhibition in [1] was -13.1% (inactive); in test [2] it was 57.5% (inactive); in test [4] it was 3.49% (inactive); in test [9], 16.2% (inactive). This compound also yielded a nuclei count in [2] of 132%. Further, the figures for the z-score in [3] (setting [10]), in test [3] (setting [11]) and in [3] (setting [12]) were 0.00511, -1.27 and 1.11, respectively. Also, the figures for the fluorescence slope in [5] and in test [7] were -0.0732 (inactive) and 0.00441 (inactive), respectively. For the same compound, in test [6], the NADPH fluorescence slope was -1.4e-05 (inactive). The compound was called inactive in [8].
